Active and inactive are the calls of the source. No cut-off for these calls is given here.
What was measured:
Substance-P receptor [1] = target: T1, Substance-P receptor (Homo sapiens, UniProt P25103); experiment: Agonist activity at human NK1 receptor expressed in CHO-K1 cells at 10^-4 M after 30 mins by aequorin luminescence assay; format: functional, cell-based
Outline: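 CHO-K1 cells stably expressing human NK1R and transfected with apoaequorin; loaded 4 h with 5 μM coelenterazine h in BSA-medium, diluted 10-fold, further 30 min. Compound added to wells; cells (2.5 × 10^4) injected, light read every second for 30 s, then 10 nM ATP injected as positive control and read 10 s more. Duplicates; expressed as % of luminescence at 10^-4 M SP.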

Substance-P receptor [2] = target: T1, Substance-P receptor; experiment: Antagonist activity at human NK1 receptor expressed in CHO-K1 cells assessed as inhibition of substance P-induced calcium-dependent aequorine luminescence; format: functional, cell-based; details: read-out: pA2 (converted)
Outline: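 Aequorin-expressing CHO-K1/hNK1 cells charged 4 h with 5 μM coelenterazine h, then diluted and held 30 min. SP series 10^-11 to 10^-4 M combined with test compound at 10^-8 to 10^-4 M; cell injection started 30 s luminescence read, then 10 nM ATP control.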

Substance-P receptor [3] = target: T1, Substance-P receptor; experiment: Displacement of [3H]SP from human recombinant NK1 receptor expressed in CHO cells after 20 mins by liquid scintillation counting; format: cell-based
Outline: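 Crude membranes from hNK1/CHO cells; 20 µg incubated with 0.4 nM [3H]SP and six test concentrations in duplicate, 50 mM Tris pH 7.4 with 5 mM MgCl2, bacitracin, bestatin, captopril, PMSF; 25 °C, 20 min. Nonspecific binding with 10 µM SP. Filtration on PEI-soaked GF/B, scintillation counting; IC50 by nonlinear regression, Ki by Cheng–Prusoff; three independent experiments, mean ± SEM.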

Substance-P receptor [4] = target: T1, Substance-P receptor; experiment: Antagonist activity at NK1 receptor; format: functional

T1 sequence (P25103 whole entry): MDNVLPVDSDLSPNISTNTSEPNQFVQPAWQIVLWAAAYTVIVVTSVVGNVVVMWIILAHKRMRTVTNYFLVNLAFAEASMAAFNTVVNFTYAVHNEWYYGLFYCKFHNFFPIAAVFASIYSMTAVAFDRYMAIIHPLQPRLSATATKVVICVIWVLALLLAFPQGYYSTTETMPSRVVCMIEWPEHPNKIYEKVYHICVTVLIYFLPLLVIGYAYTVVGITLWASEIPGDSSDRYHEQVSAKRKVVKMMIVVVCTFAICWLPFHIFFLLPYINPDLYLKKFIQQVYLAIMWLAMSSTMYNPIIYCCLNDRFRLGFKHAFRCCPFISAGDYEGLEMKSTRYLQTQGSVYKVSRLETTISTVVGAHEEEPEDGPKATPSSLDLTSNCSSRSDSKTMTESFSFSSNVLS

Structure (SMILES): CC(=O)N[C@H]1Cc2ccccc2CN(CC(=O)N(C)Cc2cc(C(F)(F)F)cc(C(F)(F)F)c2)C1=O
- Activity (Substance-P receptor [1]): inactive
- Kb (Substance-P receptor [2]): 3.98 nM
- Ki (Substance-P receptor [3]): 27 nM

Structure (SMILES): CC(=O)N[C@H]1Cc2ccccc2[C@@H](c2ccccc2)N(CC(=O)N(C)Cc2cc(C(F)(F)F)cc(C(F)(F)F)c2)C1=O
- Activity (Substance-P receptor [1]): inactive

Structure (SMILES): CC(=O)N1Cc2[nH]c3ccccc3c2C[C@@H]1C(=O)N(C)Cc1cc(C(F)(F)F)cc(C(F)(F)F)c1
- Activity (Substance-P receptor [1]): inactive

Structure (SMILES): CC(=O)N[C@@H]1Cc2ccccc2[C@@H](c2ccccc2)N(CC(=O)N(C)Cc2cc(C(F)(F)F)cc(C(F)(F)F)c2)C1=O
- Activity (Substance-P receptor [1]): inactive

Structure (SMILES): CC(=O)N[C@@H]1Cc2c([nH]c3ccccc23)CN(CC(=O)N(C)Cc2cc(C(F)(F)F)cc(C(F)(F)F)c2)C1=O
- Activity (Substance-P receptor [1]): inactive

Structure (SMILES): CC(=O)N[C@H]1Cc2c([nH]c3ccccc23)CN(Cc2cc(C(F)(F)F)cc(C(F)(F)F)c2)C1=O
- Activity (Substance-P receptor [1]): inactive

Structure (SMILES): CC(=O)N[C@H]1Cc2c([nH]c3ccccc23)CN(CC(=O)N(C)Cc2cc(C(F)(F)F)cc(C(F)(F)F)c2)C1=O
- Activity (Substance-P receptor [1]): inactive

Structure (SMILES): CC(=O)N1Cc2ccccc2C[C@H]1C(=O)N(C)Cc1cc(C(F)(F)F)cc(C(F)(F)F)c1
- Activity (Substance-P receptor [1]): inactive
- Kb (Substance-P receptor [2]): 31.6 nM
- Ki (Substance-P receptor [3]): 32 nM

Structure (SMILES): CC(=O)N1Cc2[nH]c3ccccc3c2C[C@H]1C(=O)N(C)Cc1cc(C(F)(F)F)cc(C(F)(F)F)c1
- Activity (Substance-P receptor [1]): inactive

Structure (SMILES): CC(=O)N[C@H]1Cc2ccccc2CN(CC(=O)NCc2cc(C(F)(F)F)cc(C(F)(F)F)c2)C1=O
- Activity (Substance-P receptor [1]): inactive
- Kb (Substance-P receptor [2]): 631 nM
- Ki (Substance-P receptor [3]): 387 nM

Structure (SMILES): CC(=O)N[C@H]1Cc2ccccc2[C@@H](c2ccccc2)N(CC(=O)NCc2cc(C(F)(F)F)cc(C(F)(F)F)c2)C1=O
- Activity (Substance-P receptor [1]): inactive

Structure (SMILES): O=C1O[C@@H](Cc2c[nH]c3ccccc23)C(=O)N1Cc1cc(C(F)(F)F)cc(C(F)(F)F)c1
- IC50 (Substance-P receptor [4]): 25 nM

Structure (SMILES): CC(=O)N1Cc2ccccc2C[C@H]1C(=O)NCc1cc(C(F)(F)F)cc(C(F)(F)F)c1
- Activity (Substance-P receptor [1]): inactive

From ChEMBL document CHEMBL1781883, “Design of novel neurokinin 1 receptor antagonists based on conformationally constrained aromatic amino acids and discovery of a potent chimeric opioid agonist-neurokinin 1 receptor antagonist” (J Med Chem, 2011)
